We go through 1 compound from ChEMBL document CHEMBL4007469, “Design and synthesis of dalbergin analogues and evaluation of anti-osteoporotic activity” (Bioorg Med Chem Lett, 2017).

Calls of active or inactive are those of the source. No cut-off for these calls is given here.

The subject of test [1] is Mus musculus. The test can be described thus: Osteogenic activity in Balb/c mouse drill-hole fracture model assessed as increase in aggrecan mRNA level at 1 mg/kg, po qd via gavage for 21 days by RT-PCR method.
Test [2] has as its system Mus musculus. The test can be described thus: Anti-osteoporotic activity in ovariectomized postmenopausal Balb/c mouse model assessed as induction of femur bone marrow cell differentiation by measuring increase in ALP activity at 1 mg/kg, po qd via gavage for 6 weeks relative to control. The class given is functional. In outline: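 Ovariectomized 8-week-old female Balb/c mice given 1.0 mg/kg/day orally by gavage for 6 weeks; bone marrow cells then cultured ex vivo. ALP activity read at 405 nm; mineralized nodules stained with Alizarin Red at day 21 of culture. Mean ± SE versus OVx group.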

Test [3] deals with Mus musculus. The test can be described thus: Osteogenic activity in Balb/c mouse drill-hole fracture model assessed as increase in Runx2 mRNA level at 1 mg/kg, po qd via gavage for 21 days by RT-PCR method.
The subject of test [4] is Mus musculus. The test can be described thus: Anti-osteoporotic activity in ovariectomized postmenopausal Balb/c mouse model assessed as increase in BMP2 gene expression in femur bone at 1 mg/kg, po qd via gavage for 6 weeks by RT-PCR method. The class given is functional, organism-based. In short, it runs like this:
(§1)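 Eight-week-old female Balb/c mice, ovariectomized and left 6 weeks for osteopenia to develop; groups sham+vehicle, OVx+vehicle, OVx+1.0 mg/kg/day, dosed once daily by oral gavage for 6 weeks in gum acacia/distilled water vehicle. Mice kept at 21°C, 12 h light/dark, chow and water ad libitum. Femoral bone mRNA or serum measured after sacrifice; mean ± SE versus OVx group.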

Test [5] concerns Mus musculus. The test can be described thus: Anti-osteoporotic activity in ovariectomized postmenopausal Balb/c mouse model assessed as increase in COL1 gene expression in femur bone at 1 mg/kg, po qd via gavage for 6 weeks by RT-PCR method. The format is functional, organism-based. In outline:
as §1

Test [6] has as its system Mus musculus. The test can be described thus: Anti-osteoporotic activity in ovariectomized postmenopausal Balb/c mouse model assessed as improvement in micro-artchitectural parameter in tibia by measuring trabecular number at 1 mg/kg, po qd via gavage for 6 weeks by micro CT-scan analysis (reference value: 1.49 +/- 0.25 /millimeter). The class given is functional. In outline:
(§2)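 Female Balb/c mice, 8 weeks old, ovariectomized, 6 weeks osteopenia development, then 1.0 mg/kg/day or gum acacia vehicle by oral gavage once daily for 6 weeks (sham, OVx and treated groups). Bones collected after sacrifice for micro-CT of trabecular microarchitecture (BV/TV, Tb.N, Tb.Th, Tb.Sp, SMI) and biomechanical testing of femur and vertebrae (energy, stiffness); mean ± SE versus OVx.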

Test [7] concerns Mus musculus. The test can be described thus: Anti-osteoporotic activity in ovariectomized postmenopausal Balb/c mouse model assessed as femur bone breaking strength by measuring energy at 1 mg/kg, po qd via gavage for 6 weeks by micro CT-scan analysis (reference value: 2.6 +/- 0.18 mJ). The format is functional. In outline:
as §2

Test [8] has as its system Mus musculus. The test can be described thus: In vivo induction of osteogenesis in Balb/c mouse assessed as increase in mineral appositional rate in calvaria at 0.1 to 1 mg/kg/day, sc over calvarial surface for 5 consecutive days by fluorochromes tetracycline and calcein labeling based histomorphometric analysis. The format is functional, organism-based. In outline:
(§3)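 Three-week-old Balb/c mice (3 per group) injected subcutaneously over the calvarial surface daily for 5 consecutive days at 0.1, 0.5, 1 and 5 mg/kg/day. Calvaria fixed in 4% formaldehyde, paraffin-embedded, H&E-stained; tetracycline and calcein (20 mg/kg each, ip) given for MAR/BFR histomorphometry; calvarial mRNA by RT-PCR. Mean ± SE, three independent experiments, versus untreated.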

The subject of test [9] is Mus musculus. The test can be described thus: Anti-osteoporotic activity in ovariectomized postmenopausal Balb/c mouse model assessed as mineral apposition rate at 1 mg/kg, po qd via gavage for 6 weeks by fluorochromes tetracycline and calcein labeling based histomorphometric analysis (reference value: 0.099 +/- 0.01 umeter/day). The format is functional.
The test system of test [10] is Mus musculus. The test can be described thus: Anti-osteoporotic activity in ovariectomized postmenopausal Balb/c mouse model assessed as femur bone breaking strength by measuring stiffness at 1 mg/kg, po qd via gavage for 6 weeks by micro CT-scan analysis (reference value: 34.3 +/- 1.84 N/mm). The class given is functional. In short, it runs like this:
as §2

In test [11] the test system is Mus musculus. The test can be described thus: Anti-osteoporotic activity in ovariectomized postmenopausal Balb/c mouse model assessed as vertebrae compressive strength by measuring energy at 1 mg/kg, po qd via gavage for 6 weeks by micro CT-scan analysis (reference value: 224.75 +/- 1.06 mJ). The format is functional. In outline:
as §2

In test [12] the test system is Mus musculus. The test can be described thus: In vivo induction of osteogenesis in Balb/c mouse assessed as increase in ALP mRNA level in calvaria at 1 mg/kg/day, sc over calvarial surface for 5 consecutive days by RT-PCR method relative to control. The format is functional. In outline:
as §3

In test [13] the test system is Mus musculus. The test can be described thus: Osteogenic activity in Balb/c mouse drill-hole fracture model assessed as structure model index at 1 mg/kg, po qd via gavage for 21 days by micro-CT method (reference value: 2.585 +/- 0.387).
Test [14] concerns Mus musculus. The test can be described thus: Anti-osteoporotic activity in ovariectomized postmenopausal Balb/c mouse model assessed as improvement in micro-artchitectural parameter in tibia by measuring trabecular thickness at 1 mg/kg, po qd via gavage for 6 weeks by micro CT-scan analysis (reference value: 0.0475 +/- 0.0005 millimeter). The class given is functional. In outline:
as §2

Turning to `COc1cc2oc(=O)cc(-c3ccccc3)c2cc1OCCCCCN1CCN(C)CC1`, the outcome in the test with Mus musculus [1], in the test with Mus musculus [3], in the test with Mus musculus [4], in the test on Mus musculus [5] and with Mus musculus [8] was Active. Besides, the “fold change (FC)” value with Mus musculus [2] is 2; in the test with Mus musculus [12] it was 5. The Activity in the test on Mus musculus [6] was 2.7 /millimeter; in the test on Mus musculus [7], 4.55 mJ; in the test on Mus musculus [9], 0.177 micrometer/day; in the test with Mus musculus [10], 53.55 N/mm; in the test with Mus musculus [11] it was 262.55 mJ; in the test with Mus musculus [14] it was 0.052 mm. In the test with Mus musculus [13], the Activity_index is 0.496.
